mABHD4 FP: inhibits mouse alpha/beta hydrolase domain 4; Q8VD66; actives 0.54% (n = 370,000); inhibition, % at 8.92 µM; purified mABHD4, FP-Rh probe fluorescence polarization;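 active = inhibition exceeding the mean over every tested compound plus 3 SD, cut at about 30% in these data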;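 also: 0% = plate median of compound wells and 100% = S159A mutant with DMSO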
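Assay system: mouse ABHD4 enzyme, wild type / Also added: fluorescent activity-based probe FP-Rh / Doses: single nominal dose of 8.92 µM, 0.89% DMSO final / Timing: 45 min compound pre-incubation plus 60 min probe step, 25 °C / Signal: FP readout, ex 525 nm / em 598 nm / Control set: S159A mutant/DMSO as 100%, compound-well median as 0%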
TCR-CD3 inh: blocks the human TCR-CD3 interaction | TAMRA-labeled TCR probe fluorescence, biochemical | inhibition, % at 9.4 µM | actives 0.37% (n = 360,000); in the data active = inhibition above about 19%;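 also: recombinant mutant TCR 2C K166C tagged with TAMRA read by polarization; 0% = receptor in buffer alone and 100% = receptor with positive control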
SIAE inh: inhibitors of human sialic acid acetylesterase SIAE | Q9HAT2 | SIAE FP-Rh probe binding, fluorescence polarization | inhibition, % at 9.66 µM | actives 0.69% (n = 370,000);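 active = inhibition above a cutoff: mean of compounds within the control limits plus 3 SD of those, cut at about 17% in these data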;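 also: 0% = plate median of compound wells and 100% = probe without SIAE protein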
ARNT TACC3 PPI: disruptors of human ARNT/TACC3 interaction | AID 623870 | actives 0.66% (n = 390,000) | inhibition, % at 9.99 µM | Q9Y6A5 | AlphaScreen His-ARNT PAS-B/GST-TACC3 binding, luminescence; TACC3 fragment carries E629A point mutation;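 active = mean inhibition of replicates at least 50% and at least half of replicates each reaching 50%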;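 also: 0% = complete ARNT plus TACC3 wells and 100% = ARNT alone without TACC3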
HTRA1 inh: HTRA1 (human) protease inhibition. Q92743. recombinant HTRA1, FP-rhodamine activity-based probe, fluorescence polarization. inhibition, % at 5.96 µM. actives 0.5% (n = 340,000). AID 504803; in the data active = inhibition above about 36%;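 also: 0% = enzyme with DMSO and 100% = wells lacking enzyme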
Target sequence (Q92743 whole entry, looked up): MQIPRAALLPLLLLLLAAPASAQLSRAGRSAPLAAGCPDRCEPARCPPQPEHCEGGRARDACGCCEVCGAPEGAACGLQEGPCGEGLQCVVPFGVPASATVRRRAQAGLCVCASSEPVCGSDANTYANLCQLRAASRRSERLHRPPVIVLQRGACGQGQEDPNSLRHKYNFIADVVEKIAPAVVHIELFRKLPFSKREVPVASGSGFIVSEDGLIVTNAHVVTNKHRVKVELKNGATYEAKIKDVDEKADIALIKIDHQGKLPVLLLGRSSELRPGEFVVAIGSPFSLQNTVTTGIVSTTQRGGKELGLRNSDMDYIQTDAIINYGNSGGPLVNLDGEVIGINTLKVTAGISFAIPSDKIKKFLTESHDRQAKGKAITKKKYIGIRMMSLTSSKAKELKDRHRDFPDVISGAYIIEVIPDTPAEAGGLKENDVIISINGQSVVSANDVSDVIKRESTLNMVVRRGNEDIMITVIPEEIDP
HTRA1 inh conf: HTRA1 (human) inhibition, confirmation. shares compounds with HTRA1 inh. recombinant HTRA1, FP-rhodamine activity-based probe, fluorescence polarization. inhibition, % at 5.96 µM. actives 66% (n = 1,600). AID 540248;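 active = mean inhibition over three repeats above a set limit taken from the earlier primary screen, cut at about 37% in these data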;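 also: 0% = HTRA1 with DMSO and 100% = wells lacking HTRA1; inhibitors block probe binding so polarization drops and inhibition rises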
ABHD4 confirm: ABHD4 (mouse) inhibition, FP confirmation; inhibition, % at 8.92 µM; purified mABHD4, FP-Rh probe fluorescence polarization; AID 720658; shares compounds with mABHD4 FP; actives 55% (n = 1,800);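 active = mean inhibition across replicates above the hit cutoff set in the primary screen, cut at about 30% in these data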;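 also: 0% = wild-type ABHD4 with DMSO and 100% = catalytically dead S159A mutant with DMSO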
* marks the source's active call; other numbers are inactive results. Most compounds without a hit are left out; they make up all but 1.8% or so of the library.

COc1ccccc1N=Nc1ccc(O)c2ncccc12 was read as mABHD4 FP 38.0*, TCR-CD3 inh 1.7, SIAE inh 14.6, ARNT TACC3 PPI 66.5*, HTRA1 inh 80.6*, HTRA1 inh conf 62.5* and ABHD4 confirm 36.5*.
CC(C)C#Cc1cnc2c(c1)C(=O)N([C@@H](C)CO)C[C@@H](C)[C@H](CN(C)C(=O)c1ccccc1F)O2 was read as ARNT TACC3 PPI 3.6.
Cc1n[nH]c(=O)c2c(NC(=O)CSc3nc4ccccc4c(=O)n3C(C)C)oc(C)c12 was read as mABHD4 FP 0.1, TCR-CD3 inh 6.4, SIAE inh -4.2, ARNT TACC3 PPI -14.5 and HTRA1 inh 9.2.
CC(C)NC(=S)N/N=C/c1c[nH]c2ccccc12 was read as mABHD4 FP 8.9, TCR-CD3 inh 5.1, SIAE inh 8.3, ARNT TACC3 PPI 19.0 and HTRA1 inh 5.9.
Screening Oc1ccc(-c2nc(-c3ccc(O)c(O)c3)cs2)cc1 returned mABHD4 FP 33.3*, TCR-CD3 inh -2.7, SIAE inh 10.8, ARNT TACC3 PPI 18.8, HTRA1 inh 55.1*, HTRA1 inh conf 55.0* and ABHD4 confirm 32.1*.
Screening CN1CC=C2C(C#N)=C(N)C(C#N)(C#N)C(c3ccsc3)C2C1 (configuration not stated) returned mABHD4 FP 19.1, TCR-CD3 inh 12.2, SIAE inh 9.2, ARNT TACC3 PPI 1.8 and HTRA1 inh 26.8.
`COc1cc(Sc2ccc(C)cc2)c(OC)cc1N` gave mABHD4 FP 33.9*, TCR-CD3 inh -6.8, SIAE inh 0.2, ARNT TACC3 PPI 4.3, HTRA1 inh 45.8*, HTRA1 inh conf 43.7* and ABHD4 confirm 41.1*.
CCCCCCCCCCCCCCC(O)C[N+](C)(CCO)CCO (configuration not stated) was read as mABHD4 FP 44.9*, TCR-CD3 inh -0.1, SIAE inh -6.8, ARNT TACC3 PPI -2.5, HTRA1 inh 54.4*, HTRA1 inh conf 54.8* and ABHD4 confirm 48.1*.
`COc1ccc(Nc2c([N+](=O)[O-])ccc3c2=NC2(CCCCC2)N=3)cc1` gave mABHD4 FP 30.5*, TCR-CD3 inh -5.3, SIAE inh 4.8, ARNT TACC3 PPI 8.4, HTRA1 inh 54.7*, HTRA1 inh conf 51.9* and ABHD4 confirm 40.3*.
For Cc1cccc(C)c1N=Nc1c(C)cc(O)cc1C the results were mABHD4 FP 32.4*, TCR-CD3 inh 3.0, SIAE inh 10.7, ARNT TACC3 PPI 21.2, HTRA1 inh 47.0*, HTRA1 inh conf 50.5* and ABHD4 confirm 38.5*.
Screening O=C(CCN1C(=O)/C(=C/c2ccc(F)cc2)SC1=S)NCCCn1ccnc1 returned mABHD4 FP -15.8, TCR-CD3 inh -0.7, SIAE inh -0.2, ARNT TACC3 PPI 10.3 and HTRA1 inh -8.4.
`Oc1c(CN2CCOCC2)ccc2ccccc12` gave mABHD4 FP 27.2, TCR-CD3 inh 4.2, SIAE inh 6.5, ARNT TACC3 PPI -2.0 and HTRA1 inh 11.4.
Screening C[n+]1c(-c2ccccc2)cc2c(=Cc3ccc([N+](=O)[O-])cc3)c3ccccc3n21 returned mABHD4 FP 31.2*, TCR-CD3 inh -5.2, SIAE inh 4.4, ARNT TACC3 PPI 13.8, HTRA1 inh 80.0*, HTRA1 inh conf 24.7 and ABHD4 confirm 37.9*.
Screening COCc1cc(C)nc(SCC(=O)Oc2ccccc2)c1C#N returned mABHD4 FP 1.2, TCR-CD3 inh 2.4, SIAE inh -7.3, ARNT TACC3 PPI -1.1 and HTRA1 inh 1.7.
Screening CCOc1cc(/C=N/NS(=O)(=O)c2ccccc2)ccc1OS(=O)(=O)c1ccc(C)cc1 returned mABHD4 FP -15.4, TCR-CD3 inh -7.2, SIAE inh -23.1, ARNT TACC3 PPI -5.2 and HTRA1 inh -27.0.
C[C@H](NC(=O)C[C@@H]1C[C@@H]2c3cc(NC(=O)C4CCOCC4)ccc3O[C@@H]2[C@@H](CO)O1)c1ccccc1 was read as ARNT TACC3 PPI -3.0.

Screening results (PubChem BioAssay)
